Test results as given in ChEMBL document CHEMBL1949520, “Synthesis of terphenyl benzimidazoles as tubulin polymerization inhibitors” (2012).
Calls of active or inactive are those of the source. No cut-off for these calls is given here.

Assays:
[1] = tested on: A549; assay: Cell cycle arrest in human A549 cells assessed as accumulation at G2/M phase at 1 uM after 48 hrs by propidium iodide staining-based flow cytometric analysis relative to control; assay type: functional
Outline: (§1)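 A549 cells treated 48 h (5 μM test agents; 1 μM standard), trypsin-EDTA harvest, PBS wash, fixed in ice-cold 70% ethanol at 4 °C for 30 min, then stained 30 min at room temperature in the dark with propidium iodide/trisodium citrate/Triton X-100 solution. DNA content by flow cytometry; G2/M fraction compared with untreated control.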

[2] = species: Bos taurus; assay: Inhibition of bovine tubulin polymerization after 1 hr at 1 min interval by fluorescence assay
Outline: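 Bovine brain tubulin, 2 mg/mL, in PEM buffer (80 mM PIPES, 0.5 mM EGTA, 2 mM MgCl2, pH 6.9) with fluorescent reporter, compounds at 3 μM, 37 °C. Reaction started by adding 1 mM GTP. Polymerization followed as fluorescence gain (ex 360/em 420 nm), read every 1 min for 1 h. Nocodazole as positive control.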

[3] = tested on: A549; assay: Inhibition of alpha-tubulin in human A549 cells assessed as ratio of free to polymerized tubulin at 1 uM after 24 hrs by densitometric analysis relative to control; assay type: cell-based
Outline: (§2)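 A549 cells exposed 24 h (5 μM test agents; 1 μM nocodazole or taxol). Spun 15000g, 30 min, 22 °C to give soluble and polymerized fractions. α-Tubulin Western blot; band densitometry as soluble/polymerized ratio.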

[4] = tested on: A549; assay: Growth inhibition of human A549 cells by SRB assay; assay type: functional
[5] = Growth inhibition of human Gurav cells by SRB assay; assay type: functional
[6] = tested on: HOP-62; assay: Growth inhibition of human HOP62 cells by SRB assay; assay type: functional
[7] = tested on: MCF7; assay: Growth inhibition of human MCF7 cells by SRB assay; assay type: functional
[8] = tested on: ZR-75-1; assay: Growth inhibition of human ZR-75-1 cells by SRB assay; assay type: functional
[9] = tested on: A2780; assay: Growth inhibition of human A2780 cells by SRB assay; assay type: functional
[10] = Growth inhibition of human DWD cells by SRB assay; assay type: functional
[11] = tested on: KB; assay: Growth inhibition of human KB cells by SRB assay; assay type: functional
[12] = tested on: COLO 205; assay: Growth inhibition of human COLO205 cells by SRB assay; assay type: functional
[13] = tested on: PC-3; assay: Growth inhibition of human PC3 cells by SRB assay; assay type: functional
[14] = tested on: SiHa; assay: Growth inhibition of human SiHa cells by SRB assay; assay type: functional
[15] = tested on: A549; assay: Cell cycle arrest in human A549 cells assessed as accumulation at G2/M phase at 5 uM after 48 hrs by propidium iodide staining-based flow cytometric analysis; assay type: functional; outline: as §1
[16] = tested on: A549; assay: Inhibition of alpha-tubulin in human A549 cells assessed as ratio of free to polymerized tubulin at 5 uM after 24 hrs by densitometric analysis relative to control; assay type: cell-based; outline: as §2

Row | SMILES | Activity [1] | inhibition [2] [%] | fold change (FC) [3] | GI50 [4] [µM] | GI50 [5] [µM] | GI50 [6] [µM] | GI50 [7] [µM] | GI50 [8] [µM] | GI50 [9] [µM] | GI50 [10] [µM] | GI50 [11] [µM] | GI50 [12] [µM] | GI50 [13] [µM] | GI50 [14] [µM] | Activity [15] | fold change (FC) [16]
1 | COC(=O)Nc1nc2cc(C(=O)c3cccs3)ccc2[nH]1 | Active | 58.9 | 1.5 | – | – | – | – | – | – | – | – | – | – | – | – | –
2 | COc1cc(-c2ccc(-c3ccc(-c4nc5c(O)cccc5[nH]4)cc3)cc2)cc(OC)c1OC | – | 98.3 | – | < 0.1 | 0.17 | 0.19 | < 0.1 | 0.19 | 0.17 | 0.19 | 2.11 | 0.19 | 0.17 | 0.17 | Active | 1.4
3 | CC(=O)O[C@H]1C(=O)[C@@]2(C)[C@H]([C@H](OC(=O)c3ccccc3)[C@]3(O)C[C@H](OC(=O)[C@H](O)[C@@H](NC(=O)c4ccccc4)c4ccccc4)C(C)=C1C3(C)C)[C@]1(OC(C)=O)CO[C@@H]1C[C@@H]2O | – | – | 0.5 | – | – | – | – | – | – | – | – | – | – | – | – | –
4 | Oc1ccc(-c2ccc(-c3ccc(-c4nc5c(O)cccc5[nH]4)cc3)cc2)cc1 | – | 36.3 | – | 0.17 | 0.19 | 2.41 | 0.19 | 2.65 | 2.92 | 2.7 | 3.19 | 2.6 | 0.19 | 2.41 | Active | 1.1
5 | COc1cc(-c2ccc(-c3ccc(-c4nc5cc(C)ccc5[nH]4)cc3)cc2)cc(OC)c1OC | – | 48.8 | – | < 0.1 | 0.17 | 2.37 | 0.17 | 0.19 | 0.19 | 0.17 | 2.11 | 0.19 | 0.18 | 0.17 | Active | 1.3
6 | CN(C)c1ccc(-c2ccc(-c3ccc(-c4nc5ccccc5[nH]4)cc3)cc2)cc1 | – | – | – | 30.1 | 100 | 100 | 41.2 | 100 | 100 | 100 | 39.3 | 100 | 100 | 100 | – | –
7 | Cc1ccc2[nH]c(-c3ccc(-c4ccc(-c5ccc(N(C)C)cc5)cc4)cc3)nc2c1 | – | – | – | 3.51 | 6.24 | 4.23 | 3.13 | 7.2 | 2.21 | 3.23 | 6.24 | 9.21 | 8.12 | 7.11 | – | –
8 | COc1cc(-c2ccc(-c3ccc(-c4nc5ccccc5[nH]4)cc3)cc2)cc(OC)c1OC | – | – | – | 2.11 | 7.1 | 9.43 | 6.38 | 9.71 | 9.21 | 8.01 | 2.98 | 8.32 | 9.72 | 4.98 | – | –
9 | Cc1ccc2[nH]c(-c3ccc(-c4ccc(-c5cccc(Cl)c5)cc4)cc3)nc2c1 | – | – | – | 2.8 | 2.12 | 2.74 | 1.21 | 3.45 | 2.8 | 2.51 | 2.26 | 2.78 | 2.67 | 3.6 | – | –
10 | Oc1cccc2[nH]c(-c3ccc(-c4ccc(-c5ccccc5)cc4)cc3)nc12 | – | – | – | 8.32 | 1.11 | 9.04 | 2.2 | 35.6 | 41 | 9.68 | 4.01 | 1.21 | 1.24 | 9.71 | – | –
11 | COc1ccc(-c2ccc(-c3ccc(-c4nc5cc(C)ccc5[nH]4)cc3)cc2)cc1 | – | – | – | 6.33 | 9.27 | 36.3 | 3.11 | 41.1 | 2.11 | 100 | 28.3 | 100 | 100 | 21.2 | – | –
12 | Fc1ccc(-c2ccc(-c3ccc(-c4nc5ccccc5[nH]4)cc3)cc2)cc1 | – | – | – | 33.2 | 100 | 39.3 | 36.2 | 100 | 48.2 | 35.6 | 41.3 | 100 | 41.2 | 29.7 | – | –
13 | Oc1ccc(-c2ccc(-c3ccc(-c4nc5ccccc5[nH]4)cc3)cc2)cc1 | – | – | – | 33.1 | 100 | 47.2 | 30.5 | 100 | 36 | 46.3 | 41 | 100 | 47 | 33.3 | – | –
